Source: PubChem BioAssay
Shown is part of a subset that was picked to be rich in hits.
Myeloid diff MLP = compounds promoting myeloid differentiation | ER-HoxA9 myeloid progenitors, lysozyme-GFP differentiation, flow cytometry | calls only at 10 µM | 360,000 compounds, 1% hits;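 active = normalized GFP-positive differentiation at or above the plate's own cutoff, the solvent-only control mean plus 3 SD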;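 also: cells exposed to compound for four days before flow analysis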
XiGFP reactiv = X-chromosome reactivation activator. activation, % at 7.58 µM. AID 743238. XiGFP mouse fibroblasts, % GFP-positive cells imaging, 3 d; cells co-treated with 5-aza-dC sensitizer; scaled so ellipticine positive control = 100%. 360,000 compounds, 0.055% hits;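 active = mean normalized replicate activation at least 10% and every replicate at or above 10%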
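System: 68-5-11 XiGFP fibroblast line | Buffer or medium: DMEM containing 5-aza-dC | Compound: Single point | Times: Compounds 3 days, fix/stain 15 min at room temperature | Benchmarks: Positive control ellipticine, 6 µM final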
ABCB6 inh MLPCN = blocks the human ABCB6 transporter. Q9NP58. 360,000 compounds, 0.19% hits. K562-ABCB6 porphyrin accumulation, flow cytometry, 1 h; stronger effect = lower value. fluorescence ratio to DMSO, % at 10 µM;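 active = fluorescence ratio to DMSO below 75%, the collection mean minus 3 SD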;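 also: signal is porphyrin accumulated inside mitochondria; lower ratio means ABCB6 inhibition with less porphyrin fluorescence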
Target sequence (Q9NP58 whole entry, looked up): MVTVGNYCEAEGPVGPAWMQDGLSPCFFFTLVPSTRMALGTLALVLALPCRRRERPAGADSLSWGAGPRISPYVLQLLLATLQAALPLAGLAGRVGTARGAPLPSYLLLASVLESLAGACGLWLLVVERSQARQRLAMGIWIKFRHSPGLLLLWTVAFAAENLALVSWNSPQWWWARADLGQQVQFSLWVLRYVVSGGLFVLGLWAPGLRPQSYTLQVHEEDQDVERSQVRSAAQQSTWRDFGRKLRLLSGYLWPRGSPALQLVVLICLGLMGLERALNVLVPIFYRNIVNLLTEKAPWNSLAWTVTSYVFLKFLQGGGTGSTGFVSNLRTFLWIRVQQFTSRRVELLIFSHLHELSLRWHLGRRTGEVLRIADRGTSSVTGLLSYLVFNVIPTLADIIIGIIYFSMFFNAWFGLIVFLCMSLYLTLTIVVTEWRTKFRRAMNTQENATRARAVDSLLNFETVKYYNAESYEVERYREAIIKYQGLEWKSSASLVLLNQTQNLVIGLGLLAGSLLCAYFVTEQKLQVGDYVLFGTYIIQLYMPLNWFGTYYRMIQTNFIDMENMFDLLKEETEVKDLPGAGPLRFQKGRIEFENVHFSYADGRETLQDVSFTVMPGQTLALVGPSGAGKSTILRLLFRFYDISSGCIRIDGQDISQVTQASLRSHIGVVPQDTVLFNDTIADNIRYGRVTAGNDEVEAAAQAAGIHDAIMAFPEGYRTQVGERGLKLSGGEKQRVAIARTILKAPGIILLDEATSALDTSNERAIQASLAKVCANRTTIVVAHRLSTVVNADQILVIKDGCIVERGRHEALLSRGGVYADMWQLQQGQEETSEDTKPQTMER
A number is an active result.

For Cc1ccc(C)c(Cn2nnc3c(=O)[nH]c(C4CCN(C(=O)c5cccs5)CC4)nc32)c1 the results were Myeloid diff MLP inactive and ABCB6 inh MLPCN inactive.
For Cc1cccc(-n2ccc(=O)c(C(=O)Nc3ccc(S(=O)(=O)Nc4nccs4)cc3)n2)c1 the results were Myeloid diff MLP active, XiGFP reactiv inactive and ABCB6 inh MLPCN inactive.
Screening C[C@@H]1CCCCO[C@@H](CN(C)S(=O)(=O)c2ccc(Cl)cc2)[C@H](C)CN([C@@H](C)CO)C(=O)c2cc(NS(=O)(=O)c3cn(C)cn3)ccc2O1 returned XiGFP reactiv inactive.
Screening O=C(CC(=O)c1ccccc1)Nc1ccc([N+](=O)[O-])cc1 returned Myeloid diff MLP inactive, XiGFP reactiv inactive and ABCB6 inh MLPCN inactive.
`C[C@H]1CN([C@@H](C)CO)S(=O)(=O)c2ccc(/C=C/c3ccccc3)cc2O[C@H]1CN(C)C(=O)c1ccncc1` gave XiGFP reactiv inactive.
Screening COc1ccc([C@@H](NC(=O)OC(C)(C)C)C(=O)OC(C)(C)C)cc1 returned Myeloid diff MLP inactive, XiGFP reactiv inactive and ABCB6 inh MLPCN inactive.
`Cc1noc(C)c1NC(=O)Nc1ccc2c(c1)C(=O)N([C@@H](C)CO)C[C@H](C)[C@@H](CN(C)Cc1ccccc1)OCCCC[C@@H](C)O2` gave XiGFP reactiv inactive.
N=C1c2ccccc2CN1NC(=O)CC12CC3CC(CC(C3)C1)C2 was read as Myeloid diff MLP active, XiGFP reactiv inactive and ABCB6 inh MLPCN inactive.
Screening Cc1sc2nc(COC(=O)c3ccc(N4CCCC(C)C4)c([N+](=O)[O-])c3)[nH]c(=O)c2c1C (stereo not given) returned Myeloid diff MLP inactive, XiGFP reactiv inactive and ABCB6 inh MLPCN inactive.
COc1ccc2c3c(n(C)c2c1)[C@@H](CO)N(CC1CCCCC1)CC31CCN(Cc2nccs2)CC1 was read as XiGFP reactiv inactive.
Screening CNC[C@@H]1Oc2cc(C#CC(C)(C)O)ccc2S(=O)(=O)N([C@H](C)CO)C[C@H]1C returned XiGFP reactiv inactive.
Screening COc1ccc(N=CC2=C(O)c3ccccc3C2=O)cc1 returned Myeloid diff MLP inactive and ABCB6 inh MLPCN inactive.
For O=C(C[C@@H]1CC[C@H](NS(=O)(=O)c2ccc(F)cc2)[C@H](CO)O1)NCc1ccncn1 the results were XiGFP reactiv inactive.
For COc1ccccc1CNCC(O)(c1ccc(Cl)cc1)c1ccc(Cl)cc1 the results were Myeloid diff MLP active and ABCB6 inh MLPCN inactive.
For COc1ccccc1Nc1nnc(Cc2ccccc2)c(=O)[nH]1 the results were Myeloid diff MLP inactive, XiGFP reactiv inactive and ABCB6 inh MLPCN inactive.
`COc1ccc(-n2cc3c(-c4cccc(Br)c4)nnc(C)c3n2)cc1` gave Myeloid diff MLP active, XiGFP reactiv inactive and ABCB6 inh MLPCN inactive.
Cc1noc(C)c1NC(=O)Nc1ccc2c(c1)C(=O)N([C@@H](C)CO)C[C@@H](C)[C@@H](CN(C)Cc1ccc(C(F)(F)F)cc1)OCCCC[C@H](C)O2 was read as XiGFP reactiv inactive.
`O=C(Nc1cccc(S(=O)(=O)N2CCCCC2)c1)C1CCCC1` gave Myeloid diff MLP inactive, XiGFP reactiv inactive and ABCB6 inh MLPCN inactive.
Screening Cc1ccc(S(=O)(=O)N(C)C[C@@H]2Oc3c(NS(=O)(=O)c4ccccc4)cccc3C(=O)N([C@@H](C)CO)C[C@@H]2C)cc1 returned XiGFP reactiv inactive.
Screening CN1/C(=C\C=N\NC(=O)c2ccc(O)cc2)C(C)(C)c2ccccc21 returned Myeloid diff MLP active, XiGFP reactiv inactive and ABCB6 inh MLPCN inactive.
CC1CCN(c2ccccc2NC(=O)c2ccc([N+](=O)[O-])o2)CC1 was read as Myeloid diff MLP inconclusive, XiGFP reactiv inactive and ABCB6 inh MLPCN inactive.
Screening C/C=C/c1ccc([C@@H]2[C@@H](CO)N(S(C)(=O)=O)C23CN(C(=O)CC)C3)cc1 returned XiGFP reactiv inactive.
Cc1ccccc1S(=O)(=O)N(C)C[C@H]1OCc2cnnn2CCCC(=O)N([C@H](C)CO)C[C@H]1C was read as Myeloid diff MLP active, XiGFP reactiv inactive and ABCB6 inh MLPCN inactive.
Screening Cc1ccc(Nc2nc(N)nc(N)c2N=O)cc1Cl returned Myeloid diff MLP inconclusive, XiGFP reactiv inactive and ABCB6 inh MLPCN inactive.
CC(=O)Nc1cc(-c2cccc(C(=O)NCCN(C)C)c2)cn2c(-c3ccccc3)cnc12 was read as Myeloid diff MLP inactive, XiGFP reactiv inactive and ABCB6 inh MLPCN inactive.
For CS(=O)(=O)NCCSCc1ccccc1 the results were Myeloid diff MLP inactive and ABCB6 inh MLPCN inactive.
O=C(CC1SC(N2CCCCC2)=NC1=O)Nc1ccc(C(=O)NCCc2ccc(F)cc2)cc1 (stereo not given) was read as Myeloid diff MLP active, XiGFP reactiv inactive and ABCB6 inh MLPCN inactive.
For C[C@@H]1CN([C@@H](C)CO)S(=O)(=O)c2ccc(C#CCN(C)C)cc2O[C@@H]1CN(C)C the results were XiGFP reactiv inactive.
CC(=O)NC[C@H]1[C@@H](c2ccc(C3=CCCC3)cc2)[C@@H](CO)N1C(=O)CN(C)C was read as XiGFP reactiv inactive.
Screening CN(C)c1ccc(NC(=O)c2cccc([N+](=O)[O-])c2)c2ccccc12 returned Myeloid diff MLP active, XiGFP reactiv inactive and ABCB6 inh MLPCN inactive.
`COc1ccc(CN2CCN(C(=O)CCC(=O)Nc3nnc(C4CCCCC4)s3)CC2)cc1F` gave Myeloid diff MLP active, XiGFP reactiv inactive and ABCB6 inh MLPCN inactive.
For NNc1ncnc2scc(-c3ccc(Cl)cc3)c12 the results were Myeloid diff MLP active, XiGFP reactiv inactive and ABCB6 inh MLPCN inactive.
Screening O=C(c1ccccn1)N1CC(=O)N2[C@@H](CO)[C@H](c3ccc(-c4cccc(F)c4)cc3)[C@@H]2C1 returned XiGFP reactiv inactive.
For CS(=O)(=O)c1ncc(Cl)c(C(=O)Nc2ccc(N3CCOCC3)cc2)n1 the results were ABCB6 inh MLPCN inactive.
For C[C@@H]1CN([C@H](C)CO)C(=O)Cc2cc(N(C)C)ccc2O[C@@H]1CN(C)S(=O)(=O)c1cn(C)cn1 the results were XiGFP reactiv inactive.
O=C1c2ccccc2-c2cccnc21 was read as Myeloid diff MLP inactive, XiGFP reactiv inactive and ABCB6 inh MLPCN inactive.
Screening CCCNC(=O)N1CC2(CN(C(C)=O)C2)c2c(n(C)c3cc(OC)ccc23)[C@@H]1CO returned XiGFP reactiv inactive.
C[C@H]1CN([C@@H](C)CO)C(=O)c2cc(NS(=O)(=O)c3cn(C)cn3)ccc2O[C@@H]1CN(C)Cc1ccncc1 was read as XiGFP reactiv inactive.
COc1cccc(CNC(=O)C[C@@H]2CC[C@@H](NC(=O)C3CCC3)[C@@H](CO)O2)c1 was read as XiGFP reactiv inactive.
Cc1ccc(NC(=O)c2ccc(-c3nn(C)c(=O)c4ccccc34)cc2)cc1 was read as Myeloid diff MLP active and ABCB6 inh MLPCN inactive.
Screening N#Cc1c2c(c(=S)n(-c3ccccc3)c1N)CCCC2 returned Myeloid diff MLP active and ABCB6 inh MLPCN inactive.
`CCOc1cc(NC(=S)NCC2CCCO2)c(OCC)cc1NC(=O)c1ccccc1C` (stereo not given) gave Myeloid diff MLP active and ABCB6 inh MLPCN inactive.
Screening O=C(N[C@H]1C=C[C@H](CC(=O)N2CCOCC2)O[C@H]1CO)c1ccc2c(c1)OCO2 returned XiGFP reactiv inactive.
For CNC[C@@H]1Oc2c(NS(=O)(=O)c3ccc(F)cc3)cccc2C(=O)N([C@H](C)CO)C[C@H]1C the results were XiGFP reactiv inactive.
